# From publication PMC2094211 (Biochimica et Biophysica Acta. Molecular Basis of Disease, 2007)
# Square brackets hold non-standard residues; d marks the D form. Ends that are not written are not given here. * marks the point of attachment. Nle = CCCC[C@H](N)C(=O)O; For = O=C*
# What was measured:
# [1] = molecular target: T1, FPR R190/N192 (Homo sapiens, UniProt P21462); assay: FACScan analysis of ligand binding
# T1 sequence (P21462 1-350): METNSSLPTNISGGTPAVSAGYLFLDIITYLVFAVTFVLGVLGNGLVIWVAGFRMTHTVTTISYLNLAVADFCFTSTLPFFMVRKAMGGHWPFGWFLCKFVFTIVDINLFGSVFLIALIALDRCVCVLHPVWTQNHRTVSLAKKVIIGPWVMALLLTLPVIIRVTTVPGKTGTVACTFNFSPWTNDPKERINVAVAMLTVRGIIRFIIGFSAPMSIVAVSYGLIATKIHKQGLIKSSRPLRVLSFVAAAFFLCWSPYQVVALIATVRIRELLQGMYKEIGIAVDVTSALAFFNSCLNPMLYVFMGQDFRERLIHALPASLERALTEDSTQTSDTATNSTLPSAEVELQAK
# [2] = molecular target: T2, FPR R190/K192 (Homo sapiens, UniProt P21462, N192K); assay: FACScan analysis of ligand binding
# T2 sequence (P21462 1-350 N192K): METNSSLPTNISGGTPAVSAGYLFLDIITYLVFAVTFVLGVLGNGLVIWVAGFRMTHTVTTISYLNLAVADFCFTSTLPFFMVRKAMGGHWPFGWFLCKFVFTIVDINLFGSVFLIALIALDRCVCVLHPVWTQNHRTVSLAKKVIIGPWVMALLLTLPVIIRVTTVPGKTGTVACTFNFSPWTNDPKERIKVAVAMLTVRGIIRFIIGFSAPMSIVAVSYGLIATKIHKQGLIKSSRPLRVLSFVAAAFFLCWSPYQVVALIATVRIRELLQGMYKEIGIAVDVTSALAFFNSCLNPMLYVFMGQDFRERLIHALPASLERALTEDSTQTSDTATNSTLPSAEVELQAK
# [3] = molecular target: T3, FPR W190/N192 (Homo sapiens, UniProt P21462, R190W); assay: FACScan analysis of ligand binding
# T3 sequence (P21462 1-350 R190W): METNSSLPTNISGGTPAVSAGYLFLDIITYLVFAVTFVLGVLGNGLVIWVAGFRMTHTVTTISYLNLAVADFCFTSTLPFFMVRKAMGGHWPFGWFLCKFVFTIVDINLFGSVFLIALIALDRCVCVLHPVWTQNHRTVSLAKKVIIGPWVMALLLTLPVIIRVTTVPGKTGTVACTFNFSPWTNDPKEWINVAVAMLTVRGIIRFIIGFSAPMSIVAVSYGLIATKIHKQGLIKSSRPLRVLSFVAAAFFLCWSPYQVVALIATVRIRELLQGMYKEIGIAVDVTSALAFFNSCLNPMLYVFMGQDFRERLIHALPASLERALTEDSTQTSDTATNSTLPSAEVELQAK
# [4] = molecular target: T3, FPR W190/N192; assay: Downregulation of surface FPR in CHO S cells; format: cell-based
# Outline: (§1)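 CHO S cells expressing the FPR variant were exposed to test compound (0.4% DMSO) in CHO-S-SFMII for 1 h at 37 °C. They were washed twice with cold phosphate buffer, then labeled 1 h at 4 °C with 50 nM formyl-Nle-Leu-Phe-Nle-Tyr-Lys-FITC in pH 7.4 buffer with Mg++, Ca++ and 5% FBS. Mean fluorescence was measured by FACScan, minus non-expressing cells.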
# [5] = molecular target: T2, FPR R190/K192; assay: Downregulation of surface FPR in CHO S cells; format: cell-based
# Outline: as §1
# [6] = molecular target: T1, FPR R190/N192; assay: Downregulation of surface FPR in CHO S cells; format: cell-based
# Outline: as §1
# [7] = molecular target: T4, FPR R190/N192 (Homo sapiens, UniProt P21462); assay: FACS competition with formyl-Nle-Leu-Phe-Nle-Tyr-Lys-FITC
# T4 chain: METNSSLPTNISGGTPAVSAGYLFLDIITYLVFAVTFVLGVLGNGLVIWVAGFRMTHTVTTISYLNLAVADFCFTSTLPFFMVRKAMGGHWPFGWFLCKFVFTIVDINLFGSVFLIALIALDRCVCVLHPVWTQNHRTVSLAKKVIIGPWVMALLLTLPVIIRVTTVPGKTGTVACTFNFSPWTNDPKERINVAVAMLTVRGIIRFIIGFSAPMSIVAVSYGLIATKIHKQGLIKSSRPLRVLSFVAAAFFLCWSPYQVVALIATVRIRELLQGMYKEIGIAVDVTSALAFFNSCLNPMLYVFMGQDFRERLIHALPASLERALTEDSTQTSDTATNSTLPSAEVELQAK
# [8] = molecular target: T5, FPR W190/N192 (Homo sapiens, UniProt P21462); assay: as above
# T5 chain: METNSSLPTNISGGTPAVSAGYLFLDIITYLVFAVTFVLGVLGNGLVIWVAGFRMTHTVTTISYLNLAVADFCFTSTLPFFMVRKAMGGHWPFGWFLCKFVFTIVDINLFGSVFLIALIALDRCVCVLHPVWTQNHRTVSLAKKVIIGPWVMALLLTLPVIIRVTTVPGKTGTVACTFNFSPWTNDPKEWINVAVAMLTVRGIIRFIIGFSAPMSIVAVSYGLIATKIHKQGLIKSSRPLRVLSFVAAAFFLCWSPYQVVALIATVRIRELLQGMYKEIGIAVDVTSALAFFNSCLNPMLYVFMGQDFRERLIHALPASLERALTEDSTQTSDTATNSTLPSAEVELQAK
molecule,measurement,setting,value
Ac-WEDAVGWI-NH2,"Binding relative to WEDWVGWI, R190/N192",[1]; fold weaker,more than 10 fold
same,"Binding relative to WEDWVGWI, R190/K192",[2]; fold weaker,more than 10 fold
same,"Binding relative to WEDWVGWI, W190/N192",[3]; fold weaker,more than 10 fold
Ac-WEDWVGWI-NH2,Ki,"[1]; Ki for binding of peptides to R190/N192 FPR, ± SEM, vs 0.38 nM formyl-Nle-Leu-Phe-Nle-Tyr-Lys-FITC, 4 °C, 60 min",1300 ± 200 nM
same,"Inhibition of the downregulation with 300 nM formyl-Nle-Leu-Phe, W190/N192","[4]; 25 μM peptide, data not shown",~50%
same,Ki,"[2]; Ki for binding of peptides to R190/K192 FPR, ± SEM, vs 0.38 nM formyl-Nle-Leu-Phe-Nle-Tyr-Lys-FITC, 4 °C, 60 min",1300 ± 300 nM
same,"Inhibition of the downregulation with 300 nM formyl-Nle-Leu-Phe, R190/K192","[5]; 25 μM peptide, data not shown",~50%
same,"Inhibition of the downregulation with 300 nM formyl-Nle-Leu-Phe, R190/N192","[6]; 25 μM peptide, data not shown",~50%
same,Ki,[3],2600 ± 400 nM
formyl-NleNleWED,"Downregulation of surface receptor, W190/N192",[4]; concentrations up to 50 μM,very little downregulation
same,"Downregulation of surface receptor, R190/K192",[5]; concentrations up to 50 μM,very little downregulation
same,"Downregulation of surface receptor, R190/N192",[6]; concentrations up to 50 μM,very little downregulation
"For-[Nle][Nle]WEDWVGWI [formyl-NleNleWEDWVGWI, listing 1 of 2 here]",Ki,[7],480 nM
"For-[Nle][Nle]WEDWVGWI [formyl-NleNleWEDWVGWI, listing 2 of 2 here]",Ki,[8],1000 nM
Ac-WEDWVGWI-NH2 [WEDWVGWI (FIV GP-36 peptide)],Ki,[7],1300 nM
